According to the RNAGym collection of RNA variant scans (doi:10.1126/science.aae0568):
Variants at the floor of the assay were thinned out.

B1: tRNA (parent)
chain: GUUCCGUUGGCGUAAUGGUAACGCGUCUCCCUCCUAAGGAGAAGACUGCGGGUUCGAGUCCCGUACGGAACG

Variants of: B1
Assay: yeast fitness relative to wild type (ratio to wild type); higher = fitter; tRNA-Arg(CCU), competitive growth, 37 C, YPD
Method in brief: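 Variants of the tRNA-Arg(CCU) gene, chemically synthesised with a 3% per-site mutation rate at 69 sites, were placed at the native genomic locus in Saccharomyces cerevisiae. The pooled strains were competed in YPD at 37°C for 24 hours in six parallel replicates. Gene amplicons from the start population and from each end population were read by 100-nucleotide paired-end sequencing. Darwinian fitness relative to wild type came from changes in genotype frequencies; genotypes needed ≥ 100 starting reads, and estimates < 0.5 were set to 0.5.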

Row | Variant | yeast fitness
1 | A37U A43C U47C C60G | ≤ 0.5
2 | G38C G41C A70C | 0.553
3 | A37G A65C | 0.942
4 | G38A A42C | 0.734
5 | G38A A42U | 0.661
6 | G38A G50C | 0.746
7 | G38A G50A | 0.859
8 | G38A G48A C49G A69U | ≤ 0.5
9 | G38A C46G G56C | ≤ 0.5
10 | A37C U47G C62G G68A | 0.549
11 | A37C G67C | 0.846
12 | A37C G67A | 0.696
13 | G38A U64A | 0.765
14 | G38C A43U | 0.769
15 | G38C A43G | 0.643
16 | G38C A43C | 1.12
17 | A37G G68A A69G | ≤ 0.5
18 | A37G G38A | 0.725
19 | A37G A57C | 0.545
20 | A37G C55U G56A C66G | ≤ 0.5
21 | G38C G41A C61U | 0.553
22 | A37G A45C C61G A70U | ≤ 0.5
23 | A37G C49G A57C | 0.798
24 | A37G A45U | 0.684

Row | Variant | yeast fitness
25 | A37G A45C | 0.78
26 | G38C C62A | 0.624
27 | G38C C62G | 0.63
28 | A37U U47A C62U | 0.531
29 | G38A A42C A45C C62A | ≤ 0.5
30 | A37U A42G A45U | 0.592
31 | G38A C46U A69U | 0.686
32 | G38C A40U | 0.639
33 | G38C G41C A65G | 0.597
34 | G38C A65C C66U | ≤ 0.5
35 | G38C G39U C60A | ≤ 0.5
36 | A37U G56C A57U | ≤ 0.5
37 | G38A G63A | 0.897
38 | A37C G52C C60G C61A C66U | ≤ 0.5
39 | A37U U53A G58C | ≤ 0.5
40 | A37G G51C C62G | 0.55
41 | A37U U54C U64A A69U | ≤ 0.5
42 | A37U G50C G67A | ≤ 0.5
43 | G38C C49G U54G | 0.621
44 | A37G G44C A57U G67U A69C | ≤ 0.5
45 | A37U C46U | 0.821
46 | A37U G50C C66U | 0.593
47 | A37U A40C A42G | ≤ 0.5
48 | A37G G41A | 0.805

Row | Variant | yeast fitness
49 | G38A C62U | 0.961
50 | A37G G41C A43U C66U A69C | ≤ 0.5
51 | G38C A45G U59A | ≤ 0.5
52 | G38C C61A | 0.608
53 | A37G A42C A65C A69C | 0.616
54 | G38C C55G A69C | 0.579
55 | A37U C55A C60U | ≤ 0.5
56 | A37G A42G | 0.838
57 | A37G G51C C62G C66U | ≤ 0.5
58 | A37U U54G | ≤ 0.5
59 | A37U C49U C61U | 0.527
60 | A37U A45U U47C | ≤ 0.5
61 | G38A G39A | 0.637
62 | A37C G41A A70C | ≤ 0.5
63 | G38C A40U G48A C66U | 0.556
64 | G38C A57C | 0.535
65 | A37G G39A A40G G41A A43G | ≤ 0.5
66 | A37G A40C C61G A69U | ≤ 0.5
67 | G38C G50A A70G | 0.527
68 | G38C C62U A69U | 0.603
69 | G38C A45C U47C | ≤ 0.5
70 | A37U U59A | 0.706
71 | G38A U47C G48A | 0.542
72 | A37G A43G A69U | 0.802

Row | Variant | yeast fitness
73 | A37G C66G | 0.692
74 | A37G C66U | 0.828
75 | A37G G51A | 0.704
76 | A37U G44A A70C | 0.614
77 | A37U G44A A70G | ≤ 0.5
78 | A37G C55G C66G | ≤ 0.5
79 | G38A C62A A65U C66U | ≤ 0.5
80 | A37U A42U C66A A69C | 0.572
81 | G38C G41C U54C A65G | ≤ 0.5
82 | G38A A42U U54A | ≤ 0.5
83 | A37G A40G A43G G52C U59G | ≤ 0.5
84 | A37U A42C C55U A69U | ≤ 0.5
85 | A37C G44C G52C U59C C66U | 0.574
86 | A37U A40U G67C | 0.563
87 | G38A G44C | 0.712
88 | A37U U53G | 0.538
89 | A37G A42U G48C C49U | 0.599
90 | G38A G52C C62U | 0.595
91 | A37G C46U | 0.722
92 | A37C U59G | 0.712
93 | A37G A40U C49A A57U | ≤ 0.5
94 | A37U G52C | ≤ 0.5
95 | G38C A40U G51A C60U | 0.725
96 | G38A C60U G67C | ≤ 0.5

Row | Variant | yeast fitness
97 | G38C C61A G67A | ≤ 0.5
98 | A37U G50A | 0.804
99 | G38A A43G A57C | ≤ 0.5
100 | G38C G39C G56C G68A | ≤ 0.5
101 | A37U A57C A69U A70C | 0.775
102 | G38C G41C A57C | 0.576
103 | A37G G50C U54A C61A | ≤ 0.5
104 | G38C G44A | 0.72
105 | A37U C55A | ≤ 0.5
106 | A37U C55G | 0.609
107 | A37U C55U | 0.594
108 | A37G A70G | 0.832
109 | A37G G39A A69U | 0.589
110 | A37G U53C G58A G68A | ≤ 0.5
111 | A37U C62U C66G | ≤ 0.5
112 | G38C C55G G67A | ≤ 0.5
113 | G38C A40C U53C | 0.639
114 | G38C G48A G56C | 0.7
115 | A37G A45U C60U A70G | ≤ 0.5
116 | A37U U47C U53G C62U | ≤ 0.5
117 | G38A U53A C66U | ≤ 0.5
118 | A37U G51C A57C | 0.552
119 | A37U G44A G67U A70G | ≤ 0.5
120 | A37G G56A C62A A70G | ≤ 0.5

Row | Variant | yeast fitness
121 | G38C A43C G51C G56C | ≤ 0.5
122 | A37G C46U C55U | ≤ 0.5
123 | A37U A43U A57U C66A | ≤ 0.5
124 | A37G G50C | 0.693
125 | A37U U47C G51C G63C | 0.507
126 | G38C G50A | 0.734
127 | G38C A45U C66U | ≤ 0.5
128 | G38C G41C C61U A70G | ≤ 0.5
129 | G38C C60U G68C | ≤ 0.5
130 | A37U G44A A69C | ≤ 0.5
131 | G38A U47C G56A | 0.673
132 | A37G G56A G63A | ≤ 0.5
133 | A37U A42U G52C | 0.575
134 | A37G A43C | 0.89
135 | A37G A43U | 0.631
136 | A37G A42C C55G G68C | ≤ 0.5
137 | A37U G58A G68A | 0.588
138 | A37G G38A C55U U59G | ≤ 0.5
139 | A37G A40U C55A | 0.829
140 | A37U A42G A69C | ≤ 0.5
141 | A37U A42G A69U | ≤ 0.5
142 | G38C G39C U54G | 0.545
143 | A37U C49U U64A | ≤ 0.5
144 | A37G A45C C61G | ≤ 0.5

Row | Variant | yeast fitness
145 | A37G A45C C61U | 0.579
146 | A37G C60U | 0.631
147 | A37G C60G | ≤ 0.5
148 | A37G C60A | 0.661
149 | G38C A40U G51A C60U G68A | ≤ 0.5
150 | A37U A65U | 0.665
151 | A37G G48A G50A U59G | 0.66
152 | G38C A43G C49G G51A C60U | ≤ 0.5
153 | G38A A45G G52A C61G | 0.679
154 | G38A A45C A69U | 0.684
155 | A37U C66G | ≤ 0.5
156 | A37G C55A | ≤ 0.5
157 | G38A A40U G58C | 0.853
158 | G38C C49U | 0.67
159 | A37G | 0.734
160 | A37U | 0.722
161 | A37U G51A C55U | ≤ 0.5
162 | G38C A45C | 0.58
163 | G38C G50A U53G G68A | 0.597
164 | A37C G68A | 0.729
165 | A37C G68U | 0.761
166 | A37U A40U G56C A69U | ≤ 0.5
167 | A37U A70G | 0.72
